Results published in ChEMBL document CHEMBL1129512, “Studies on the mechanism of phosphatidylinositol 3-kinase inhibition by wortmannin and related analogs” (J Med Chem, 1996).
Where “and” joins values, the source holds several entries; their conditions need not be identical. Equal entries are not always repeated.

What was measured:
[1] = In vitro inhibitory activity against Phosphatidylinositol 3-Kinase
Method in brief: (§1)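 Purified PI 3-kinase from bovine brain was used as the enzyme source. Results are reported as IC50 values.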

Mus musculus [2] = assay: In vivo inhibition of tumor growth in C3H Mammary model was evaluated at dose 0.50 mg/kg peroral administration; type: functional; settings: route oral
Method in brief: (§2)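 Murine tumours were serially passaged as tumour fragments, implanted s.c. by trochar in the axillary region. Daily oral dosing began 1 day after implant, as a suspension in 2.5% emulphor EL-620 in 0.9% NaCl. There were 10 randomized mice per group. Tumours were measured by caliper the day after the last dose, with weight = length × width² × 0.5. Inhibition was 100 × (1 − mean treated/mean control weight). A group was toxic if lethality was >25%.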

Mus musculus [3] = assay: In vivo inhibition of tumor growth in C3H Mammary model was evaluated at dose 1.0 mg/kg peroral administration; type: functional; settings: route oral; method in brief: as §2
Mus musculus [4] = assay: In vivo inhibition of tumor growth in C3H Mammary model was evaluated at dose 5.0 mg/kg peroral administration; range is 60-79%; type: functional; settings: route oral
Method in brief: (§3)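 Murine C3H mammary tumour fragments were implanted subcutaneously by trochar in the axillary region, in groups of 10 randomized mice. Oral dosing started 1 day after implant, daily ×10, as a suspension in 2.5% emulphor EL-620 in 0.9% NaCl (water for one analog). Tumour weight, calculated as length×width²×0.5 from calipers, was measured the day after the last dose. Percent inhibition was calculated versus controls. Groups with >25% lethality were scored toxic.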

Mus musculus [5] = assay: In vivo inhibition of tumor growth in C3H Mammary model was evaluated at dose 10 mg/kg peroral administration; type: functional; settings: route oral; method in brief: as §3
[6] = Inhibition of Phosphatidylinositol 3-Kinase; method in brief: as §1
Mus musculus [7] = assay: In vivo inhibition of tumor growth in C-26 colon model was evaluated dose 1.50 mg/kg peroral administration; type: functional; settings: route oral; method in brief: as §2
Homo sapiens [8] = assay: In vivo inhibition of tumor growth PANC-1 pancreatic model was evaluated at dose 1.50 mg/kg peroral administration; type: functional; settings: route oral
Method in brief: (§4)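 Human xenograft fragments were implanted s.c. via trochar in the axillary region of mice. Daily oral dosing began 7 days after implant, as a suspension in 2.5% emulphor EL-620 in 0.9% NaCl. There were 10 randomized mice per group. Tumours were measured by caliper 5 days after the last dose, with weight = length × width² × 0.5. Inhibition was 100 × (1 − treated/control mean weight), and toxic meant lethality >25%.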

Homo sapiens [9] = assay: In vivo inhibition of tumor growth in MX-1 mammary model was evaluated at dose 0.75 mg/kg peroral administration; type: functional; settings: route oral
Mus musculus [10] = assay: In vivo inhibition of tumor growth in C3H Mammary model was evaluated at dose 1.25 mg/kg peroral administration; range is 60-79%; type: functional; settings: route oral; method in brief: as §2
Homo sapiens [11] = assay: In vivo inhibition of tumor growth in LX-1 lung model was evaluated at dose 0.75 mg/kg peroral administration; type: functional; settings: route oral; method in brief: as §4
Mus musculus [12] = assay: In vivo inhibition of tumor growth in X-5563 plasma cell myeloma model was evaluated at dose 1.25 mg/kg peroral administration; type: functional; settings: route oral
Homo sapiens [13] = assay: In vivo inhibition of tumor growth in LX-1 lung model was evaluated at dose 0.38 mg/kg peroral administration; type: functional; settings: route oral; method in brief: as §4
Homo sapiens [14] = assay: In vivo inhibition of tumor growth IGROV1 ovarian model was evaluated at dose 0.75 mg/kg peroral administration; type: functional; settings: IGROV-1, route oral
Method in brief: (§5)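 HC1 colon and IGROV1 ovarian xenografts were implanted s.c. as fragments by axillary trochar. Daily oral dosing started 14 days after implant, as a suspension in 2.5% emulphor EL-620/0.9% NaCl. Groups were 10 randomized mice.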

Homo sapiens [15] = assay: In vivo inhibition of tumor growth in VRC5 colon model was evaluated at dose 0.75 mg/kg peroral administration; type: functional; settings: route oral
Homo sapiens [16] = assay: In vivo inhibition of tumor growth MX-1 mammary model was evaluated at dose 1.50 mg/kg peroral administration; type: functional; settings: route oral
Homo sapiens [17] = assay: In vivo inhibition of tumor growth in CX-1 colon model was evaluated at dose 1.50 mg/kg peroral administration; type: functional; settings: route oral; method in brief: as §4
Homo sapiens [18] = assay: In vivo inhibition of tumor growth in BXPC-3 pancreatic model was evaluated at dose 0.75 mg/kg peroral administration; range is 60-79%; type: functional; settings: route oral; method in brief: as §4
Mus musculus [19] = assay: In vivo inhibition of tumor growth in M-5076 ovarian model was evaluated at dose 1.50 mg/kg peroral administration; type: functional; settings: M5076, route oral
Method in brief: (§6)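 For the murine M-5076 ovarian tumour, fragments were implanted s.c. by trochar in the axilla. Daily oral dosing began 5 days after implant, as a suspension in 2.5% emulphor EL-620/0.9% NaCl. There were 10 randomized mice per group.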

Mus musculus [20] = assay: In vivo inhibition of tumor growth in 6C3HED lymphosarcomal was evaluated at dose 1.50 mg/kg peroral administration; type: functional; settings: route oral; method in brief: as §2
Homo sapiens [21] = assay: In vivo inhibition of tumor growth in HC1 colon model was evaluated at dose 1.50 mg/kg peroral administration; type: functional; settings: route oral; method in brief: as §5
Homo sapiens [22] = assay: In vivo inhibition of tumor growth in HC1 colon model was evaluated at dose 0.75 mg/kg peroral administration; type: functional; settings: route oral; method in brief: as §5
Homo sapiens [23] = assay: In vivo inhibition of tumor growth in PACA-2 pancreatic model was evaluated at dose 0.75 mg/kg peroral administration; type: functional; settings: route oral; method in brief: as §4
Mus musculus [24] = assay: IIn vivo inhibition of tumor growth in B-16 melanoma model was evaluated by inhibition of tumor growth at dose 0.75 mg/kg peroral administration; type: functional; settings: B16, route oral; method in brief: as §2
Homo sapiens [25] = assay: In vivo inhibition of tumor growth in PANC-1 pancreatic model was evaluated at dose 0.75 mg/kg peroral administration; type: functional; settings: route oral; method in brief: as §4
Mus musculus [26] = assay: In vivo inhibition of tumor growth in C3H Mammary model was evaluated at dose 2.50 mg/kg peroral administration; type: functional; settings: route oral; method in brief: as §2
Homo sapiens [27] = assay: In vivo inhibition of tumor growth in VRC5 colon model was evaluated at dose 1.50 mg/kg peroral administration; type: functional; settings: route oral
Mus musculus [28] = assay: In vivo inhibition of tumor growth in 6C3HED lymphosarcomal was evaluated at dose 0.75 mg/kg peroral administration; type: functional; settings: route oral; method in brief: as §2
Homo sapiens [29] = assay: In vivo inhibition of tumor growth in PACA-2 pancreatic model was evaluated at dose 1.50 mg/kg peroral administration; type: functional; settings: route oral; method in brief: as §4
Mus musculus [30] = assay: In vivo inhibition of tumor growth in Lewis lung model was evaluated at dose 0.75 mg/kg peroral administration; type: functional; settings: route oral; method in brief: as §2
Mus musculus [31] = assay: In vivo inhibition of tumor growth in Lewis lung model was evaluated at dose 1.50 mg/kg peroral administration; type: functional; settings: route oral; method in brief: as §2
Homo sapiens [32] = assay: In vivo inhibition of tumor growth in GC3 colon model was evaluated at dose 0.38 mg/kg peroral administration; type: functional; settings: route oral; method in brief: as §4
Homo sapiens [33] = assay: In vivo inhibition of tumor growth in CX-1 colon model was evaluated at dose 0.75 mg/kg peroral administration; type: functional; settings: route oral; method in brief: as §4
Mus musculus [34] = assay: In vivo inhibition of tumor growth in M-5076 ovarian model was evaluated at dose 0.75 mg/kg peroral administration; type: functional; settings: M5076, route oral; method in brief: as §6
Mus musculus [35] = assay: In vivo inhibition of tumor growth B-16 melanoma model was evaluated at dose 1.50 mg/kg peroral administration; type: functional; settings: B16, route oral; method in brief: as §2
Homo sapiens [36] = assay: In vivo inhibition of tumor growth in IGROV1 ovarian model was evaluated at dose 1.50 mg/kg peroral administration; type: functional; settings: IGROV-1, route oral; method in brief: as §5
Homo sapiens [37] = assay: In vivo inhibition of tumor growth in BXPC-3 pancreatic model was evaluated at dose 1.50 mg/kg peroral administration; type: functional; settings: route oral; method in brief: as §4
Homo sapiens [38] = assay: In vivo toxicity against PI 3-Kinase in GC3 colon model was evaluated by inhibition of tumor growth at dose 0.75 mg/kg peroral administration; type: functional; settings: route oral; method in brief: as §4
Mus musculus [39] = assay: In vivo inhibition of tumor growth in C-26 colon model was evaluated dose 0.75 mg/kg peroral administration; type: functional; settings: route oral; method in brief: as §2

In the case of COC[C@H]1OC(=O)c2coc3c2[C@@]1(C)C1=C(C3=O)[C@@H]2CC[C@H](O)[C@@]2(C)C[C@H]1OC(C)=O, the IC50 [1] is reported as 0.0005 µM, the inhibition in vivo at 0.5 mg/kg (Mus musculus [2]) is reported as under 60% and the inhibition in vivo at 1 mg/kg (Mus musculus [3]) is reported as over 25%.
In the case of CC/N=C/C1=C(O)O[C@H](COC)[C@@]2(C)C1=C(O)C(=O)C1=C2[C@H](OC(C)=O)C[C@]2(C)C(=O)CC[C@@H]12, the IC50 [1] is reported as over 0.5 µM.
COC[C@H]1OC(=O)c2c(C)oc3c2[C@@]1(C)C1=C(C3=O)[C@@H]2CCC(=O)[C@@]2(C)C[C@H]1OC(C)=O gave an IC50 [1] of over 0.5 µM.
COC[C@H]1OC(=O)c2coc3c2[C@@]1(C)C1=C(C3=O)[C@@H]2CC=C(OC(C)=O)[C@@]2(C)C[C@H]1OC(C)=O gave an IC50 [1] of 0.059 µM.
Compound CCC/N=C\C1=C(O)O[C@H](COC)[C@@]2(C)C1=C(O)C(=O)C1=C2[C@H](OC(C)=O)C[C@]2(C)C(=O)CC[C@@H]12 has an IC50 [1] of over 0.5 µM.
Compound CCN(/C=C1\C(=O)O[C@H](COC)[C@@]2(C)C1=C(O)C(=O)C1=C2[C@H](OC(C)=O)C[C@]2(C)C(=O)CC[C@@H]12)CC has an inhibition in vivo at 5 mg/kg (Mus musculus [4]) of 79%, an inhibition in vivo at 10 mg/kg (Mus musculus [5]) of over 25% and an IC50 [6] of 0.08 µM.
With COC[C@H]1OC(=O)C2=CCOC3=C2[C@@]1(C)C1=C(C3=O)[C@@H]2CCC(=O)[C@@]2(C)C[C@H]1OC(C)=O the IC50 [1] was 0.271 µM.
Compound COC[C@H]1OC(=O)C23CC2COC2=C3[C@@]1(C)C1=C(C2=O)[C@@H]2CCC(=O)[C@@]2(C)C[C@H]1OC(C)=O (stereo partly specified) has an IC50 [1] of over 0.5 µM.
COC[C@H]1OC(=O)c2coc3c2[C@@]1(C)C1=C(C3=O)[C@@H]2CCC(=O)[C@@]2(C)C[C@H]1OC(C)=O [WORTMANNIN] gave an inhibition in vivo at 1.5 mg/kg (Mus musculus [7]) of over 25%, an inhibition in vivo at 1.5 mg/kg (Homo sapiens [8]) of over 25% and an inhibition in vivo at 0.75 mg/kg (Homo sapiens [9]) of under 60%. For the same compound, the IC50 [1] was 0.0042 µM, the inhibition in vivo at 1.25 mg/kg (Mus musculus [10]) was 79% and the inhibition in vivo at 0.75 mg/kg (Homo sapiens [11]) was over 25%. For the same compound, the Inhibition (Mus musculus [12]) was <60% and >25%, the inhibition in vivo at 0.38 mg/kg (Homo sapiens [13]) was under 60% and the inhibition in vivo at 0.75 mg/kg (Homo sapiens [14]) was under 60%. For the same compound, the inhibition in vivo at 0.75 mg/kg (Homo sapiens [15]) was under 60%, the inhibition in vivo at 1.5 mg/kg (Homo sapiens [16]) was over 25% and the inhibition in vivo at 1.5 mg/kg (Homo sapiens [17]) was over 25%. The inhibition in vivo at 0.75 mg/kg (Homo sapiens [18]) was 79%, the inhibition in vivo at 1.5 mg/kg (Mus musculus [19]) was over 25% and the inhibition in vivo at 1.5 mg/kg (Mus musculus [20]) was over 25%. For the same compound, the inhibition in vivo at 1.5 mg/kg (Homo sapiens [21]) was over 25%, the inhibition in vivo at 0.75 mg/kg (Homo sapiens [22]) was under 60% and the inhibition in vivo at 0.75 mg/kg (Homo sapiens [23]) was under 60%. For the same compound, the inhibition in vivo at 0.75 mg/kg (Mus musculus [24]) was under 60%, the inhibition in vivo at 0.75 mg/kg (Homo sapiens [25]) was under 60% and the inhibition in vivo at 2.5 mg/kg (Mus musculus [26]) was over 25%. The inhibition in vivo at 1.5 mg/kg (Homo sapiens [27]) was over 25%, the inhibition in vivo at 0.75 mg/kg (Mus musculus [28]) was under 60% and the inhibition in vivo at 1.5 mg/kg (Homo sapiens [29]) was over 25%. It also gave an inhibition in vivo at 0.75 mg/kg (Mus musculus [30]) of under 60%, an inhibition in vivo at 1.5 mg/kg (Mus musculus [31]) of over 25% and an inhibition in vivo at 0.38 mg/kg (Homo sapiens [32]) of over 25%. For the same compound, the inhibition in vivo at 0.75 mg/kg (Homo sapiens [33]) was under 60%, the inhibition in vivo at 0.75 mg/kg (Mus musculus [34]) was under 60% and the inhibition in vivo at 1.5 mg/kg (Mus musculus [35]) was over 25%. It also gave an inhibition in vivo at 1.5 mg/kg (Homo sapiens [36]) of over 25%, an inhibition in vivo at 1.5 mg/kg (Homo sapiens [37]) of over 25% and an inhibition in vivo at 0.75 mg/kg (Homo sapiens [38]) of over 25%. For the same compound, the inhibition in vivo at 0.75 mg/kg (Mus musculus [39]) was under 60%.
